How the values were obtained:
Type in all cases: functional
[1] = tested on: SK-MEL-28; assay: Growth inhibition of human SK-MEL-28 cells after 48 hrs by sulforhodamine B assay; conditions: SK-MEL-28, 48 h
Summary of the method: (§1)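 NCI 60-cell-line panel. Cells were grown in medium with 5% fetal calf serum and 2 mM L-glutamine, then preincubated 24 h in plates. Compounds were added from DMSO at five 10-fold concentrations from 100 to 0.01 µM and left on cells continuously for 48 h. Cell growth was read by sulforhodamine B protein stain. GI50 is the concentration that halves net protein increase relative to control cells.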

[2] = tested on: SN12C; assay: Growth inhibition of human SN12C cells assessed as cell growth at 10 uM after 48 hrs by sulforhodamine B assay; conditions: read-out: Activity
[3] = tested on: TK-10; assay: Growth inhibition of human TK10 cells after 48 hrs by sulforhodamine B assay; conditions: TK-10, 48 h
Summary of the method: (§2)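 NCI 60-line panel. Cells were grown in medium with 5% fetal calf serum and 2 mM L-glutamine and preincubated 24 h in plates. Compound in DMSO was added at 10^-4 to 10^-8 M (five 10-fold levels), with continuous exposure for 48 h. Growth was read by SRB protein staining. GI50 is the concentration giving 50% reduction in net protein increase versus control cells.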

[4] = tested on: Malme-3M; assay: Growth inhibition of human MALME-3M cells after 48 hrs by sulforhodamine B assay
Summary of the method: (§3)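 NCI 60-cell-line panel grown in RPMI-type medium with 5% fetal calf serum and 2 mM L-glutamine. Cells preincubated 24 h, then exposed continuously for 48 h to compound in DMSO at 10^-4 to 10^-8 M (five 10-fold levels). Growth read by SRB protein stain. GI50 is the concentration giving a 50% reduction in net protein increase relative to control cells.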

[5] = tested on: SR; assay: Growth inhibition of human SR cells after 48 hrs by sulforhodamine B assay; summary of the method: as §1
[6] = Growth inhibition of human HCC2998 cells assessed as cell growth at 10 uM after 48 hrs by sulforhodamine B assay; conditions: HCC 2998, 48 h, read-out: Activity
[7] = tested on: UO-31; assay: Growth inhibition of human UO31 cells after 48 hrs by sulforhodamine B assay; conditions: UO-31, 48 h; summary of the method: as §2
[8] = tested on: UACC-62; assay: Growth inhibition of human UACC62 cells assessed as cell growth at 10 uM after 48 hrs by sulforhodamine B assay; conditions: UACC-62, 48 h, read-out: Activity
Summary of the method: (§4)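 Single-dose NCI screen. Tumor lines were cultured in medium with 5% fetal calf serum and 2 mM L-glutamine, preincubated 24 h, then given compound in DMSO. After 48 h continuous exposure, cell growth was estimated by sulforhodamine B protein assay.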

[9] = Growth inhibition of human Hs 578T cells assessed as cell growth at 10 uM after 48 hrs by sulforhodamine B assay; conditions: read-out: Activity
[10] = Growth inhibition of human EKVX cells after 48 hrs by sulforhodamine B assay; summary of the method: as §3
[11] = tested on: CAKI-1; assay: Growth inhibition of human CAKI-1 cells after 48 hrs by sulforhodamine B assay; conditions: CAKI-1, 48 h; summary of the method: as §3
[12] = tested on: OVCAR-4; assay: Growth inhibition of human OVCAR4 cells assessed as cell growth at 10 uM after 48 hrs by sulforhodamine B assay; conditions: OVCAR-4, 48 h, read-out: Activity
[13] = tested on: NCI-H23; assay: Growth inhibition of human NCI-H23 cells after 48 hrs by sulforhodamine B assay; conditions: NCI-H23, 48 h; summary of the method: as §1
[14] = tested on: A549; assay: Growth inhibition of human A549/ATCC cells after 48 hrs by sulforhodamine B assay; conditions: A549, 48 h; summary of the method: as §3
[15] = tested on: SF-539; assay: Growth inhibition of human SF539 cells assessed as cell growth at 10 uM after 48 hrs by sulforhodamine B assay; conditions: SF-539, 48 h, read-out: Activity
[16] = tested on: SNB-19; assay: Growth inhibition of human SNB19 cells after 48 hrs by sulforhodamine B assay; conditions: SNB-19, 48 h; summary of the method: as §1
[17] = tested on: K562; assay: Growth inhibition of human K562 cells after 48 hrs by sulforhodamine B assay; conditions: K562, 48 h; summary of the method: as §3
[18] = tested on: A549; assay: Growth inhibition of human A549/ATCC cells assessed as cell growth at 10 uM after 48 hrs by sulforhodamine B assay; conditions: A549, 48 h, read-out: Activity
[19] = tested on: KM12; assay: Growth inhibition of human KM12 cells after 48 hrs by sulforhodamine B assay; conditions: KM12, 48 h; summary of the method: as §3
[20] = tested on: SR; assay: Growth inhibition of human SR cells assessed as cell growth at 10 uM after 48 hrs by sulforhodamine B assay; conditions: read-out: Activity; summary of the method: as §4
[21] = tested on: SK-OV-3; assay: Growth inhibition of human SKOV3 cells after 48 hrs by sulforhodamine B assay; conditions: SK-OV-3, 48 h; summary of the method: as §1
[22] = tested on: KM12; assay: Growth inhibition of human KM12 cells assessed as cell growth at 10 uM after 48 hrs by sulforhodamine B assay; conditions: KM12, 48 h, read-out: Activity
[23] = tested on: MDA-MB-231; assay: Growth inhibition of human MDA-MB-231 cells assessed as cell growth at 10 uM after 48 hrs by sulforhodamine B assay; conditions: MDA-MB-231, 48 h, read-out: Activity
[24] = tested on: UACC-62; assay: Growth inhibition of human UACC62 cells after 48 hrs by sulforhodamine B assay; conditions: UACC-62, 48 h; summary of the method: as §2
[25] = tested on: HT-29; assay: Growth inhibition of human HT-29 cells after 48 hrs by sulforhodamine B assay; conditions: HT-29, 48 h; summary of the method: as §3
[26] = tested on: MDA-MB-435; assay: Growth inhibition of human MDA-MB-435 cells after 48 hrs by sulforhodamine B assay; conditions: MDA-MB-435, 48 h; summary of the method: as §1
[27] = tested on: SK-MEL-5; assay: Growth inhibition of human SK-MEL-5 cells after 48 hrs by sulforhodamine B assay; conditions: SK-MEL-5, 48 h; summary of the method: as §1
[28] = tested on: 786-0; assay: Growth inhibition of human 786-0 cells assessed as cell growth at 10 uM after 48 hrs by sulforhodamine B assay; conditions: 786-0, 48 h, read-out: Activity
[29] = tested on: M14; assay: Growth inhibition of human M14 cells assessed as cell growth at 10 uM after 48 hrs by sulforhodamine B assay; conditions: M14, 48 h, read-out: Activity
[30] = tested on: 786-0; assay: Growth inhibition of human 786-0 cells after 48 hrs by sulforhodamine B assay; conditions: 786-0, 48 h; summary of the method: as §3
[31] = tested on: CCRF-CEM; assay: Growth inhibition of human CCRF-CEM cells assessed as cell growth at 10 uM after 48 hrs by sulforhodamine B assay; conditions: read-out: Activity
[32] = read-out: LC50 (the source's name)

SMILES: Cc1ccc(C2=NN(c3ccc(S(C)(=O)=O)cc3)C(=O)CC2)cc1
- GI50 [1]: 0.66 µM
- TGI [1]: > 100 µM
- CC50 [1, 32]: > 100 µM
- growth at 10 µM [2]: 39.7%
- GI50 [3]: 7.69 µM
- TGI [3]: > 100 µM
- CC50 [3, 32]: > 100 µM
- TGI [4]: > 100 µM
- CC50 [4, 32]: > 100 µM
- GI50 [5]: 0.29 µM
- LC50 [5]: > 100 µM
- TGI [5]: > 100 µM
- growth at 10 µM [6]: 47.2%
- GI50 [7]: 4.72 µM
- LC50 (concentration killing 50% of cells) [7]: > 100 µM
- TGI [7]: > 100 µM
- growth at 10 µM [8]: 42.9%
- growth at 10 µM [9]: -1.17%
- GI50 [10]: 3.02 µM
- TGI [10]: > 100 µM
- CC50 [10, 32]: > 100 µM
- GI50 [11]: 0.29 µM
- LC50 (lethal concentration, 50% cell kill) [11]: > 100 µM
- growth at 10 µM [12]: 60.8%
- GI50 [13]: 2.5 µM
- TGI [13]: > 100 µM
- CC50 [13, 32]: > 100 µM
- GI50 [14]: 0.52 µM
- TGI [14]: > 100 µM
- CC50 [14, 32]: > 100 µM
- growth at 10 µM [15]: -7.93%
- GI50 [16]: 1.25 µM
- TGI [16]: > 100 µM
- CC50 [16, 32]: > 100 µM
- GI50 [17]: 0.37 µM
- TGI [17]: > 100 µM
- CC50 [17, 32]: > 100 µM
- growth at 10 µM [18]: 36.6%
- GI50 [19]: 0.44 µM
- LC50 [19]: > 100 µM
- TGI [19]: > 100 µM
- growth at 10 µM [20]: 4.47%
- GI50 [21]: 1.15 µM
- LC50 [21]: > 100 µM
- TGI [21]: 20.7 µM
- growth at 10 µM [22]: 35%
- growth at 10 µM [23]: 47.8%
- GI50 [24]: 0.46 µM
- LC50 (50% net cell kill concentration) [24]: > 100 µM
- TGI [24]: > 100 µM
- GI50 [25]: 0.33 µM
- LC50 (50% lethal concentration) [25]: > 100 µM
- TGI [25]: 10 µM
- GI50 [26]: 0.12 µM
- LC50 (concentration killing 50% of starting cells) [26]: > 100 µM
- TGI [26]: 0.39 µM
- GI50 [27]: 0.41 µM
- LC50 [27]: > 100 µM
- TGI [27]: > 100 µM
- growth at 10 µM [28]: 38.3%
- growth at 10 µM [29]: 10.2%
- GI50 [30]: 5.78 µM
- LC50 [30]: > 100 µM
- TGI [30]: > 100 µM
- growth at 10 µM [31]: 14.9%

SMILES: O=c1[nH]cc(F)c(=O)[nH]1 [FLUOROURACIL]
- GI50 [1]: 1.03 µM
- GI50 [3]: 1.12 µM
- GI50 [4]: 0.05 µM
- GI50 [5]: 0.02 µM
- GI50 [7]: 1.42 µM
- GI50 [10]: 61.8 µM
- GI50 [11]: 0.07 µM
- GI50 [13]: 0.33 µM
- GI50 [14]: 0.18 µM
- GI50 [16]: 3.81 µM
- GI50 [17]: 3.58 µM
- GI50 [19]: 0.21 µM
- GI50 [21]: 21.8 µM
- GI50 [24]: 0.52 µM
- GI50 [25]: 0.17 µM
- GI50 [26]: 0.07 µM
- GI50 [27]: 0.46 µM
- GI50 [30]: 0.72 µM

Source: ChEMBL document CHEMBL2417474, “Synthesis, antiproliferative and anti-inflammatory activities of some novel 6-aryl-2-(p-(methanesulfonyl)phenyl)-4,5-dihydropyridazi-3(2H)-ones” (Eur J Med Chem, 2013)
